The record followed here is ChEMBL document CHEMBL4610003 (Bioorg Med Chem, 2020).

Converted amounts (≈) assume the structure as drawn.

Series [1] is described as follows: AUC (0 to infinity) in CD-1 mouse at 10 mg/kg, po via gavage administered as single dose. It counts as ADME, organism-based. Also noted: dose 10 mg/kg, route oral, time infinity. Conditions: in vivo. A digest of the protocol:
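Male CD-1 mice given a single 10 mg/kg dose by oral gavage. Exposure is reported as area under the curve from 0 to infinity in µg*h/mL.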

Series [2] concerns Mycobacterium tuberculosis. Kind of series: Antimycobacterial activity against Mycobacterium tuberculosis H37Rv assessed as bacterial growth inhibition incubated for 10 days under anerobic condition followed by incubation under ambient gaseous condition for […] by low oxygen recovery assay. It counts as functional. A digest of the protocol: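 Read-out is MIC90, the lowest concentration giving 90% growth inhibition of M.tb H37Rv, in µg/mL. Bacteria were held under non-replicating, low-oxygen conditions (LORA).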

In series [3] the target is Voltage-gated inwardly rectifying potassium channel KCNH2 (Homo sapiens, UniProt Q12809). Kind of series: Inhibition of human ERG.
Sequence of Voltage-gated inwardly rectifying potassium channel KCNH2 (Q12809 whole entry): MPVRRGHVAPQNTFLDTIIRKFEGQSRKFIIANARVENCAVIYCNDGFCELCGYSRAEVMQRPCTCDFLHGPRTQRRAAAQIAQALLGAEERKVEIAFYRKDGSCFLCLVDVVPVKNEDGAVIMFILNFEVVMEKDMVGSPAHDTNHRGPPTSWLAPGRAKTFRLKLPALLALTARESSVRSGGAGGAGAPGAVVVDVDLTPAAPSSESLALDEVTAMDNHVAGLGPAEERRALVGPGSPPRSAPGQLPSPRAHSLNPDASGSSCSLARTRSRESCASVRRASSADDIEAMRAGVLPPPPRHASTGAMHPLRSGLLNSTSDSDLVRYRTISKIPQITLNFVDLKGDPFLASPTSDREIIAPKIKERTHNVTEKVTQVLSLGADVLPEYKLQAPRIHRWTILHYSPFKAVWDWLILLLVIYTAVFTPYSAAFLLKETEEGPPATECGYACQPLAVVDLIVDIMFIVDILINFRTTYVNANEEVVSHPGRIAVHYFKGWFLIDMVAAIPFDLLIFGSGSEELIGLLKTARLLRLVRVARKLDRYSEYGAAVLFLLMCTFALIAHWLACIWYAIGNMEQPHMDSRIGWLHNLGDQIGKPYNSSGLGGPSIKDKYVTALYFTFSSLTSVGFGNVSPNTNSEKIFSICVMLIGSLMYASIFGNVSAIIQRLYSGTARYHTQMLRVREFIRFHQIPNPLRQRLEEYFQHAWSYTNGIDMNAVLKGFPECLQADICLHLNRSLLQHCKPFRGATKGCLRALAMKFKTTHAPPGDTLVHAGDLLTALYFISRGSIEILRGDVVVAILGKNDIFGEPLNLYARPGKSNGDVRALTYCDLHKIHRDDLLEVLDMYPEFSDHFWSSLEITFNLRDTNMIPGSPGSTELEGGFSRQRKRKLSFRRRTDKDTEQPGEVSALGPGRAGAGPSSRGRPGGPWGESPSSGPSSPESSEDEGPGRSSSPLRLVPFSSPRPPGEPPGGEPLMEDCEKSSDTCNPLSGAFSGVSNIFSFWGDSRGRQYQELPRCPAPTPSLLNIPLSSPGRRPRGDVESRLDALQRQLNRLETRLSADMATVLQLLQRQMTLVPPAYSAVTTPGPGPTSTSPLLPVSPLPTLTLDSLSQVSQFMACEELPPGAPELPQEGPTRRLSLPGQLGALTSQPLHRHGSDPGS
The nature of series [4]: Intrinsic clearance in mouse liver microsomes assessed per mg protein. In kind it is ADME, Microsome. Conditions: read-out: CLH. A digest of the protocol:
(§1)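 Clearance of compound by human or mouse liver microsomes, expressed as µL/min/mg protein.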

Series [5] can be described thus: Oral bioavailability in CD-1 mouse at 10 mg/kg administered via gavage as single dose. In kind it is ADME, organism-based. Conditions: in vivo.
A short description of series [6]: Intrinsic clearance in human liver microsomes assessed per mg protein. In kind it is ADME, Microsome. Conditions: read-out: CLH. A digest of the protocol:
as §1

Series [7] can be described thus: Apparent volume of distribution during terminal phase in CD-1 mouse at 2 to 3 mg/kg, iv administered as single bolus dose. In kind it is ADME, organism-based. The conditions noted are these: in vivo. A digest of the protocol: (§2)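 Male CD-1 mice received a single intravenous bolus at 2–3 mg/kg. Reported values are IV clearance and the apparent volume of distribution during the terminal phase, in L/kg.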

Series [8] can be described thus: Clearance in CD-1 mouse at 2 to 3 mg/kg, iv administered as single bolus dose. It counts as ADME, organism-based. Conditions: in vivo. A digest of the protocol: as §2
The test system of a further series is Vero. The experiment in a line: Cytotoxicity against African green monkey Vero cells assessed as reduction in cell viability incubated for 72 hrs by […] assay. It counts as cell-based. Conditions: Chlorocebus sabaeus.
The subject of series [9] is Mycobacterium tuberculosis. Kind of series: Antimycobacterial activity against Mycobacterium tuberculosis H37Rv assessed as bacterial growth inhibition under replicating, aerobic condition by microplate Alamar blue assay. It counts as functional. A digest of the protocol: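 Read-out is MIC90, the lowest concentration giving 90% growth inhibition of M.tb H37Rv, in µg/mL. Bacteria were grown under aerobic, replicating conditions (MABA).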

For `COc1cc([C@](O)(CCN(C)C)[C@@H](c2cc3cc(Br)ccc3nc2OC)c2ccnc(OC)c2OC)cc(OC2CCC2)n1` (racemic), in series [1], the AUC(0-inf) was 8400 ng·h/mL. For the same compound, the MIC90 was 0.01 µg/mL (≈ 0.015 µM) in [2] and less than 0.004 µg/mL in [9]. Besides, the values for the IC50 (in [3]; with Vero) were more than 10 µM and more than 10 µg/mL, respectively. Further, the values for the microsomal CLint in series [4] and in series [6] were 4.6 µL/min/mg and 2.5 µL/min/mg, respectively. Besides, the bioavailability in series [5] is 56%. Also, in [7], the Vz/F came out at 33 L/kg. Besides, the clearance in series [8] amounted to 11 mL/min/kg.

The compound `COc1cc([C@](O)(CCN(C)C)[C@@H](c2cc3cc(Br)ccc3nc2OC)c2cccc(OC)c2F)cc(OC(C)C)n1` (racemic) had an AUC(0-inf) in series [1] of 9000 ng·h/mL. Besides, the MIC90 was 0.03 µg/mL (≈ 0.0467 µM) in series [2] and less than 0.02 µg/mL in series [9]. Moreover, the values for the IC50 (in series [3]; with Vero) were more than 30 µM and more than 10 µg/mL, respectively. Besides, the microsomal CLint in [4] amounted to 6 µL/min/mg; in series [6], 3.4 µL/min/mg. Further, in [5], the bioavailability turned out to be 43%. The Vz/F in series [7] was 34 L/kg. In series [8], this compound registered a clearance of 8.9 mL/min/kg.

Turning to `COc1cc([C@](O)(CCN(C)C)[C@H](c2cccc(C)c2)c2cc3cc(Br)ccc3nc2OC)cc(OC(C)C)n1` (racemic), the MIC90 in [2] and in [9] was 0.01 µg/mL (≈ 0.0164 µM) in each case. The compound also showed an IC50 in series [3] of more than 10 µM.

For `CCOc1cc([C@](O)(CCN(C)C)[C@@H](c2cc3cc(Br)ccc3nc2OC)c2ccnc(OC)c2OC)cc(OC(C)C)n1` (racemic), the AUC(0-inf) in series [1] came out at 32000 ng·h/mL. Besides, the MIC90 in series [2] and in [9] was less than 0.02 µg/mL throughout. Moreover, the results for the microsomal CLint in [4] and in [6] were 1.6 µL/min/mg and 1.8 µL/min/mg, respectively. For the same compound, in series [5], the bioavailability is 58%. In series [7], the Vz/F was found to be 9.1 L/kg. The compound further came in with a clearance in [8] of 3.1 mL/min/kg. Besides, the IC50 with Vero is more than 10 µg/mL.

With `CCSc1cc([C@](O)(CCN(C)C)[C@@H](c2cc3cc(C#N)ccc3nc2OC)c2ccnc(OC)c2OC)cc(SCC)n1` (racemic), the MIC90 in series [2] turned out to be 0.03 µg/mL (≈ 0.0473 µM); in [9] it was 0.06 µg/mL (≈ 0.0947 µM). The IC50 in [3] was 1.5 µM.

`CCOc1cc([C@](O)(CCN(C)C)[C@H](c2cccc(C)c2)c2cc3cc(Br)ccc3nc2OC)cc(OC)n1` (racemic): in [1], the AUC(0-inf) was determined as 9400 ng·h/mL. Moreover, the MIC90 in [2] and in series [9] was less than 0.02 µg/mL throughout. Moreover, the IC50 in [3] was more than 10 µM; in the series with Vero, more than 10 µg/mL. Besides, the microsomal CLint was found to be 7.8 µL/min/mg in series [4] and 4.4 µL/min/mg in series [6]. The same compound showed a bioavailability in [5] of 65%. Moreover, in series [7], the Vz/F is 45 L/kg. This compound also yielded a clearance in series [8] of 12 mL/min/kg.

Turning to `COc1cc([C@](O)(CCN(C)C)[C@@H](c2cc3cc(C#N)ccc3nc2OC)c2cccc(C)c2F)cc(OC(F)F)n1` (racemic), the AUC(0-inf) in series [1] was determined as 8600 ng·h/mL. Moreover, the MIC90 stood at 0.03 µg/mL (≈ 0.0517 µM) in [2] and 0.01 µg/mL (≈ 0.0172 µM) in series [9]. In addition, the results for the IC50 (in series [3]; in the series with Vero) were more than 30 µM and more than 10 µg/mL, respectively. Further, the microsomal CLint in series [4] is 5.9 µL/min/mg; in series [6], 0.6 µL/min/mg. For the same compound, in series [5], the bioavailability came out at 66%. Besides, the Vz/F in series [7] is 38 L/kg. The clearance in series [8] stood at 13 mL/min/kg.

For `COc1cc([C@](O)(CCN(C)C)[C@@H](c2cc3cc(Br)ccc3nc2OC)c2ccnc(OC)c2OC)cc(OC(C)C)n1` (racemic), the AUC(0-inf) in [1] was 5600 ng·h/mL. The MIC90 in series [2] and in series [9] was less than 0.01 µg/mL throughout. Also, the IC50 was 17 µM in [3] and more than 10 µg/mL with Vero. The microsomal CLint came to 6.7 µL/min/mg in [4] and 6.4 µL/min/mg in [6]. This compound displayed a bioavailability in [5] of 22%. Moreover, in series [7], the Vz/F was 19 L/kg. Further, the clearance in [8] was found to be 6.8 mL/min/kg.

In the case of `COc1cc([C@](O)(CCN(C)C)[C@@H](c2cc3cc(Br)ccc3nc2OC)c2ccnc(OC)c2OC)cc(N(C)C)n1` (racemic), the values for the MIC90 in [2] and in series [9] were 0.02 µg/mL (≈ 0.0312 µM) and 0.45 µg/mL (≈ 0.702 µM), respectively.

The compound `CCOc1cc([C@](O)(CCN(C)C)[C@@H](c2cc3cc(Br)ccc3nc2OC)c2cccc(OC)c2F)cc(OC)n1` (racemic) displayed an AUC(0-inf) in series [1] of 4000 ng·h/mL. Further, the MIC90 in [2] and in [9] was less than 0.01 µg/mL in each case. The IC50 is more than 30 µM in series [3] and more than 10 µg/mL with Vero. The microsomal CLint in series [4] turned out to be 14 µL/min/mg; in series [6], 4.1 µL/min/mg. In [5], this compound had a bioavailability of 46%. In addition, the Vz/F in series [7] worked out at 51 L/kg. This compound displayed a clearance in series [8] of 19 mL/min/kg.

As for `CCSc1cc([C@](O)(CCN(C)C)[C@@H](c2cc3cc(Br)ccc3nc2OC)c2ccnc(OC)c2OC)cc(N(C)C)n1` (racemic), the MIC90 came to 0.57 µg/mL (≈ 0.85 µM) in series [2] and 0.04 µg/mL (≈ 0.0596 µM) in [9]. Also, the IC50 in series [3] is more than 10 µM.

As for `CCCOc1cc([C@](O)(CCN(C)C)[C@H](c2cccc(C)c2)c2cc3cc(Br)ccc3nc2OC)cc(OC)n1` (racemic), the MIC90 in [2] worked out at 0.02 µg/mL (≈ 0.0329 µM); in series [9] it was 0.01 µg/mL (≈ 0.0164 µM). For the same compound, in series [3], the half-maximal inhibitory concentration (IC50) is more than 10 µM.

`CCCOc1cc([C@](O)(CCN(C)C)[C@@H](c2cc3cc(Br)ccc3nc2OC)c2ccnc(OC)c2OC)cc(OC)n1` (racemic) yielded an AUC(0-inf) in series [1] of 10900 ng·h/mL. Moreover, the MIC90 is 0.06 µg/mL (≈ 0.0915 µM) in [2] and 0.01 µg/mL (≈ 0.0153 µM) in series [9]. Moreover, the microsomal CLint in [4] stood at 6.5 µL/min/mg; in series [6], 8.2 µL/min/mg. The same compound returned a bioavailability in series [5] of 50%. Further, the Vz/F in series [7] is 44 L/kg. The clearance in series [8] amounted to 6.9 mL/min/kg. The IC50 in the series with Vero is more than 10 µg/mL.

For `COc1cc([C@](O)(CCN(C)C)[C@@H](c2cc3cc(C#N)ccc3nc2OC)c2cccc(OC)c2F)cc(OC(F)F)n1` (racemic), the MIC90 in series [2] and in [9] was less than 0.02 µg/mL in each case.

With `COc1cc([C@](O)(CCN(C)C)[C@@H](c2cc3cc(Br)ccc3nc2OC)c2cccc(OC)c2F)cc(S(C)(=O)=O)n1` (racemic), the results for the MIC90 in [2] and in series [9] were 0.73 µg/mL (≈ 1.1 µM) and 0.46 µg/mL (≈ 0.694 µM), respectively. The compound also displayed an IC50 in [3] of 1.8 µM.

As to `CCOc1cc([C@](O)(CCN(C)C)[C@@H](c2cc3cc(Br)ccc3nc2OC)c2ccnc(OC)c2OC)cc(OC)n1` (racemic), the AUC(0-inf) in [1] stood at 12700 ng·h/mL. Besides, the MIC90 in series [2] and in series [9] was less than 0.02 µg/mL in each case. Besides, the IC50 is 3.3 µM in series [3] and more than 10 µg/mL with Vero. Besides, the microsomal CLint is 7.6 µL/min/mg in series [4] and 3.8 µL/min/mg in [6]. Besides, the bioavailability in series [5] was determined as 70%. Also, the Vz/F in [7] is 28 L/kg. Also, the clearance in series [8] is 9.5 mL/min/kg.

For the compound `CCSc1cc([C@](O)(CCN(C)C)[C@@H](c2cc3cc(Br)ccc3nc2OC)c2ccnc(OC)c2OC)cc(SCC)n1` (racemic), the MIC90 in [2] was 0.21 µg/mL (≈ 0.305 µM); in series [9], 0.04 µg/mL (≈ 0.0582 µM). Also, the midpoint of inhibition in series [3], the IC50, lay at 9.2 µM.

Regarding `CCSc1cc([C@](O)(CCN(C)C)[C@@H](c2cc3cc(C#N)ccc3nc2OC)c2cccc3c2OCO3)cc(SCC)n1` (racemic), the MIC90 was 0.05 µg/mL (≈ 0.0811 µM) in [2] and less than 0.02 µg/mL in series [9]. Further, in series [3], the half-maximal inhibitory concentration (IC50) is more than 10 µM.

Regarding `CCS(=O)(=O)c1cc([C@](O)(CCN(C)C)[C@@H](c2cc3cc(C#N)ccc3nc2OC)c2ccnc(OC)c2OC)cc(S(=O)(=O)CC)n1` (racemic), the results for the MIC90 in series [2] and in [9] were 5 µg/mL (≈ 7.17 µM) and 4.4 µg/mL (≈ 6.31 µM), respectively.
